Article PMC10466730 (Cancer cell, 2023)
Read-outs that look alike come from different tables or passages of the source. Each block holds one compound with its values, some of them ahead of it.

Experiments:
[1] = target: CK1α (Homo sapiens, UniProt P48729+Q96SW2); test: Western blot of CK1α in MOLM-13 cells; format: cell-based; settings: for CK1α degradation (Western blot): MOLM-13
How it was run: (§1)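 MOLM-13 cells (1 × 10⁶) were treated 24 h with test compound diluted from DMSO stocks. Cells were pelleted, washed with PBS, lysed in Laemmli buffer by vortexing for 10 min, and boiled at 95 °C for 5 min. Lysates were resolved on 4–15% gradient SDS-PAGE, transferred to PVDF and immunoblotted with target-specific antibodies.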

[2] = tested on: MOLM-13 cells; test: Viability assay in MOLM-13 cells; format: cell-based, human; settings: MOLM-13, 72 h; for cellular growth inhibition: unlike lenalidomide, Figure 1E; for IC50: Homo sapiens
How it was run: (§2)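 Human AML cell lines were plated at 10,000 cells per well with increasing test compound up to 100 μM for 72 h at 37 °C, 5% CO₂. CellTiter-Glo was added 1:1 for 15 min at room temperature and luminescence was read; MTT was used as an alternative read-out. Percent viability was fitted by non-linear regression to give IC50. Three independent experiments, triplicates.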

[3] = target: IKZF2 (Homo sapiens, UniProt Q96SW2+Q9UKS7); test: Western blot of IKZF2 in MOLM-13 cells; format: cell-based; settings: MOLM-13, 24 h
Sequence of IKZF2 (Q9UKS7 whole entry): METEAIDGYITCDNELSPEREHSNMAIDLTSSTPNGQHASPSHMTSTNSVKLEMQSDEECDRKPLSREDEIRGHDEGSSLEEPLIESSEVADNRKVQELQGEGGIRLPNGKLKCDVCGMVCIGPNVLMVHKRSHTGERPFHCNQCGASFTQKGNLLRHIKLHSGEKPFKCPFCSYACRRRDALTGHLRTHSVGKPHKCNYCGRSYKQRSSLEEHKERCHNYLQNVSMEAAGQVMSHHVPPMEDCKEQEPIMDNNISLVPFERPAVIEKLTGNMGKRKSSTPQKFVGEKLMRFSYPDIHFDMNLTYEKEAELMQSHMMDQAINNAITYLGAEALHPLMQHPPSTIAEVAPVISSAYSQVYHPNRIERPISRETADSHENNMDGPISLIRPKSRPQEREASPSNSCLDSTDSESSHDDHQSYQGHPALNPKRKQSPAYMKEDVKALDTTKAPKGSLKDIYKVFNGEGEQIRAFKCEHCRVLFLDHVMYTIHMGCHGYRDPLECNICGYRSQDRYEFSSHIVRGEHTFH
Sequence of IKZF2 (Q96SW2 whole entry): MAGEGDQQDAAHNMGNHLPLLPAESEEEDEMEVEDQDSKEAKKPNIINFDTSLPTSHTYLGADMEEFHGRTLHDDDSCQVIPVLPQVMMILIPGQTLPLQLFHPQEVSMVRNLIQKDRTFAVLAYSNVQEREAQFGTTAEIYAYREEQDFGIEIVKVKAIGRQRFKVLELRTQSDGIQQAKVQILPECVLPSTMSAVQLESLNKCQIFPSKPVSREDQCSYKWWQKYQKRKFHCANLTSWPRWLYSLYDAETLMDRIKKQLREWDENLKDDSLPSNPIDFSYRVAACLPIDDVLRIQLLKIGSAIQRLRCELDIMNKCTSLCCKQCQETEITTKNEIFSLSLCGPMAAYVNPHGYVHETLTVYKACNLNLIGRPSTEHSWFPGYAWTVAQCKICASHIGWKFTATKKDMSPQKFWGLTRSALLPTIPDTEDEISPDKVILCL
Sequence of IKZF2 (Q16531 whole entry partner): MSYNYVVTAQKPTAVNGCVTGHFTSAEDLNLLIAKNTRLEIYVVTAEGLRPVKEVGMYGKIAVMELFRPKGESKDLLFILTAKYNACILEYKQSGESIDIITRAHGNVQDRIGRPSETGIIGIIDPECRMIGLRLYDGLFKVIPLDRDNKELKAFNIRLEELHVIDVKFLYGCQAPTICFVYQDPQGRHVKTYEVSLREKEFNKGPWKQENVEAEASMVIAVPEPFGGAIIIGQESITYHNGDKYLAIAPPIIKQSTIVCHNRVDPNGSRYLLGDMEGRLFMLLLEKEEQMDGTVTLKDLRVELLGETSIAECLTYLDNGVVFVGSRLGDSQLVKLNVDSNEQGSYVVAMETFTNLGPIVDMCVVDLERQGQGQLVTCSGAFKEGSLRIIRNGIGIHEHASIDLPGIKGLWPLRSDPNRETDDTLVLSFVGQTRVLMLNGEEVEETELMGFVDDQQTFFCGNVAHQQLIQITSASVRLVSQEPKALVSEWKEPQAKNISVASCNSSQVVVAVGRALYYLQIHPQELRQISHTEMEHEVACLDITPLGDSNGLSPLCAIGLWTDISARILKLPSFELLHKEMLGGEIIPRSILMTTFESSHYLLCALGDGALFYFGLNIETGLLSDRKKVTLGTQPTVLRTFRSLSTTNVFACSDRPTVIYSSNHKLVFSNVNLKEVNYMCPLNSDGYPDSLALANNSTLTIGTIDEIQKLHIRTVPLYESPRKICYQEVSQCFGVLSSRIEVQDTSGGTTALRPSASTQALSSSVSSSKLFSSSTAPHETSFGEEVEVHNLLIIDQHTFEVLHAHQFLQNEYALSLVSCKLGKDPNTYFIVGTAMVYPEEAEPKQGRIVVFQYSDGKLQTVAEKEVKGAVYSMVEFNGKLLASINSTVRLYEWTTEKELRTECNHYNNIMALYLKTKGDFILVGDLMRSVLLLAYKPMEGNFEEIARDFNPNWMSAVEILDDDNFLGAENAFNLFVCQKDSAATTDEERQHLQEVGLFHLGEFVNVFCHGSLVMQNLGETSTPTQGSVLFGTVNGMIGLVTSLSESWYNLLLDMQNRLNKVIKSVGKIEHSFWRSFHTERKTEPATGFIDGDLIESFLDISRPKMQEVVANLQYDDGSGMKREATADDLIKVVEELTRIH
How it was run: as §1

[4] = tested on: panel of AML cell lines; test: Viability assay in a panel of AML cell lines; format: cell-based, human; settings: AML cell lines with various oncogenic mutations, 72 h
How it was run: as §2

[5] = tested on: MLL-AF9 leukemic bone marrow Crbn^I391V cells; test: Viability assay in MLL-AF9 leukemic bone marrow Crbn^I391V cells; format: cell-based; settings: Mus musculus, MLL-AF9, 72 h, read-out: IC50 (proliferation)
[6] = tested on: normal bone marrow Crbn^I391V cells; test: Viability assay in normal bone marrow Crbn^I391V cells; format: cell-based; settings: Mus musculus, 72 h, read-out: IC50 (proliferation)
[7] = tested on: AML PDX cells; test: Viability assay in AML PDX cells; format: cell-based, human; settings: read-out: IC50 (viability); two AML PDX samples, 2 days, Figure 5D
How it was run: (§3)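 AML PDX cells or normal human bone marrow cells were plated at 10,000 cells per well with increasing test compound concentrations and cultured for 2 days at 37 °C, 5% CO₂. Viability was read by CellTiter-Glo luminescence or MTT absorbance, normalized to percent viability, and fitted by non-linear regression.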

[8] = tested on: healthy bone marrow cells; test: Viability assay in healthy bone marrow cells; format: cell-based; settings: Homo sapiens, Bone marrow cell, 48 h, read-out: IC50 (viability)
How it was run: as §3

[9] = target: CK1α-GFP fusion protein (Homo sapiens, UniProt P48729+Q96SW2); test: Flow cytometry degradation assay, HEK293T CK1α-GFP; format: cell-based; settings: 5 h
[10] = target: IKZF2(zinc finger 2)-GFP fusion protein (Homo sapiens, UniProt Q96SW2+Q9UKS7); test: Flow cytometry degradation assay, HEK293T IKZF2; format: cell-based; settings: HEK293T IKZF2(zinc finger 2)-GFP, 24 h
[11] = target: IKZF1(zinc finger 2)-GFP (Homo sapiens, UniProt Q13422); test: Flow cytometry degradation assay, HEK293T IKZF1; format: cell-based; settings: HEK293T IKZF1(zinc finger 2)-GFP
[12] = target: GSPT1-GFP (Homo sapiens, UniProt P15170+Q96SW2); test: Flow cytometry degradation assay, HEK293T GSPT1-GFP; format: cell-based
[13] = target: CRBN (Homo sapiens, UniProt Q96SW2); test: HTR-FRET Cereblon binding assay
Sequence of CRBN (Q96SW2 whole entry): as the sequence (Q96SW2 whole entry) above

[14] = target: His-CULT and streptactin-CK1α (Homo sapiens, UniProt P48729+Q96SW2); test: AlphaScreen ternary complex between CRBN and CK1α; format: binding; settings: compared with lenalidomide
Sequence of His-CULT and streptactin-CK1α (Q96SW2 318-426 limits assumed): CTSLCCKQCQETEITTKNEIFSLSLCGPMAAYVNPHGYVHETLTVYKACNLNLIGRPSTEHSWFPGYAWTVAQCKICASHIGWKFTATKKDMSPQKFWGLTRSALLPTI
Sequence of His-CULT and streptactin-CK1α (P48729 whole entry): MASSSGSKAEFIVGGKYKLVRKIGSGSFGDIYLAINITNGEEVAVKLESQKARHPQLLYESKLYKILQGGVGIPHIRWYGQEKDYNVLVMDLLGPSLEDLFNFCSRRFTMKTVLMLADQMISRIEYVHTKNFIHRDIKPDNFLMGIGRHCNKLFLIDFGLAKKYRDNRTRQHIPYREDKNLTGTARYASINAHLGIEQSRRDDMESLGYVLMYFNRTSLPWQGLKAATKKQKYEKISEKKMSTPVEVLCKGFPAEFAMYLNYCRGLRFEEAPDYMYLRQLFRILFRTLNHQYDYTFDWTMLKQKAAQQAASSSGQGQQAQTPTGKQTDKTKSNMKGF
How it was run: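 CK1α–CRBN ternary complex by AlphaScreen in 1× AlphaScreen buffer (3× stock: 150 mM HEPES pH 7.4, 450 mM NaCl, 0.3% BSA, 0.03% Tween 20). Streptactin-CK1α (600 nM solution) and CULT (500 nM solution) were mixed with a 2-fold serial dilution of test compound in 3% DMSO/buffer, in triplicate, for 1 h at 25 °C. Streptactin acceptor and nickel chelate donor beads were then added for 1 h at 25 °C in the dark before reading.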

[15] = target: IKZF1 (Homo sapiens, UniProt Q13422); test: Western blot of IKZF1 in MOLM-13 cells; format: cell-based; settings: MOLM-13, 24 h
How it was run: as §1

[16] = target: IKZF3 (Homo sapiens, UniProt Q9UKT9); test: Western blot of IKZF3 in MOLM-13 cells; format: cell-based; settings: MOLM-13, 24 h
How it was run: as §1

[17] = target: IKZF4 (Homo sapiens, UniProt Q9H2S9); test: Western blot of IKZF4 in MOLM-13 cells; format: cell-based; settings: MOLM-13, 24 h
How it was run: as §1

[18] = target: GSPT1 (Homo sapiens, UniProt P15170+Q96SW2); test: Western blot of endogenous GSPT1; format: cell-based; settings: degradation at micromolar concentrations, Figure S2D
[19] = tested on: MOLM-13 cells; test: Quantitative global proteomics in MOLM-13 cells; format: cell-based, human; settings: 50 nM, 2 h
[20] = tested on: MOLM-13 cells; test: Flow cytometry for apoptosis and differentiation in MOLM-13 cells; format: cell-based, human; settings: MOLM-13, 10 nM and 100 nM, 2 days
How it was run: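 MOLM-13 cells were treated 48 h. For differentiation, cells were stained 20 min in the dark in 2% FBS RPMI for CD13-FITC/CD33-APC or CD14-FITC/CD11b-APC. Mean ± SEM of three experiments; Student's t test.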

[21] = tested on: MLL-AF9 Crbn^I391V cells; test: Flow cytometry for apoptosis and differentiation in MLL-AF9 Crbn^I391V cells; format: cell-based, mouse; settings: 10 nM, 24 h post treatment, dependent on humanized CRBN
[22] = tested on: MLL-AF9 Crbn^I391V leukemic cells; test: Colony assay of MLL-AF9 Crbn^I391V leukemic cells; format: cell-based, mouse; settings: 10 nM, M3434 methylcellulose
How it was run: (§4)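 Murine cells were plated on MethoCult M3434 methylcellulose with test compound: 500 sorted LSK cells from Crbn^I391V mice, or 1000 bone marrow cells from MLL-AF9 Crbn^I391V leukemic mice. Colonies were counted after 5 days and normalized. Cells came from n=3 mice. Mean ± SEM of biological replicates from two experiments.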

[23] = tested on: LSK cells from Crbn^I391V mice; test: Colony assay of Crbn^I391V LSK cells; format: cell-based, mouse; settings: 10 nM, M3434 methylcellulose
How it was run: as §4

[24] = tested on: primary AML patient samples; test: Colony assay of primary AML patient samples; format: cell-based, human; settings: 10 nM, n = 8, compared to healthy adult bone marrow or cord blood cells
How it was run: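 Primary AML patient cells, normal bone marrow or cord blood CD34+ HSPCs were plated at 5000 cells on methylcellulose with test compound. Colonies were counted after 7 days and normalized to control. Mean ± SEM of samples from more than three experiments.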

[25] = tested on: MOLM-13 and MOLM-14 cells; test: Combination viability assay with other AML drugs; format: cell-based, human; settings: 72 h
How it was run: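 MOLM-13 cells were co-treated with test compound plus midostaurin or cytarabine for 72 h. Viability was read by CellTiter-Glo luminescence. A representative of three independent experiments is shown, mean ± SEM of triplicates.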

[26] = Pharmacokinetics in mice; format: in vivo, mouse; settings: plasma, ip
How it was run: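 Single intraperitoneal doses in DMSO: one test compound at 5 or 50 mg/kg in male CD1 mice, another at 223 mg/kg in female Crbn^I391V mice. Plasma was collected at set times and compound levels were measured by HPLC.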

[27] = tested on: MLL-AF9 Crbn^I391V cells; test: Pharmacodynamics in BL6 mice transplanted with MLL-AF9 Crbn^I391V cells; format: in vivo, mouse
[28] = tested on: MLL-AF9 Crbn^I391V cells; test: Efficacy in BL6 mice transplanted with MLL-AF9 Crbn^I391V cells; format: in vivo
[29] = tested on: MOLM-13 cells; test: Efficacy in NSG mice transplanted with MOLM-13 cells; format: in vivo; settings: for survival: vs DMSO
[30] = tested on: AML PDX#2; test: Efficacy in NSG mice transplanted with AML PDX; format: in vivo, mouse
[31] = Solubility in DMSO; format: physicochemical
[32] = Toxicity in the hematopoietic system of Crbn^I391V mice; format: in vivo, mouse; settings: four rounds of 223 mg/kg, weekly
How it was run: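 Female Crbn^I391V mice aged 8–12 weeks received DMSO or 223 mg/kg test compound once weekly for four rounds. They were sacrificed 4 weeks later. Blood was analysed on a hematology analyser, and stem/progenitor compartments were assessed by flow cytometry.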

[33] = tested on: MLL-AF9 Crbn^I391V cells; test: Efficacy in Crbn^I391V mice transplanted with MLL-AF9 Crbn^I391V cells; format: in vivo, mouse; settings: 223 mg/kg weekly, non-irradiated Crbn^I391V mice
[34] = read-out: IC50 (cell viability)

Sequence of CK1α (P48729 whole entry): as above
Sequence of CK1α (Q96SW2 whole entry): as the sequence (Q96SW2 whole entry) above
Sequence of CK1α (Q16531 whole entry partner): as the sequence (Q16531 whole entry partner) above

CK1α degradation (Western blot) [1]: but not CH2-DEG-35 efficiently degraded
Structure (SMILES): COc1ccc2cc(CNc3ccc4c(c3)CN(C3CCC(=O)NC3=O)C4=O)ccc2c1 (stereo not shown) [CH2-DEG-35, 3-(5-(((6-methoxynaphthalen-2-yl)methyl)amino)-1-oxoisoindolin-2-yl)piperidine-2,6-dione]

IKZF2 degradation (Western blot) [3]: dose-dependent degradation
Structure (SMILES): O=C1CCC(N2Cc3cc(NC(=O)c4ccc5ccccc5c4)ccc3C2=O)C(=O)N1 (stereo not shown) [DEG-9, N-(2-(2,6-dioxopiperidin-3-yl)-1-oxoisoindolin-5-yl)-2-naphthamide]
cellular growth inhibition [2]: inhibited cellular growth

Structure (SMILES): COc1ccc2cc(C(=O)Nc3ccc4c(c3)CN(C3CCC(=O)NC3=O)C4=O)ccc2c1 (stereo not shown) [DEG-35, N-(2-(2,6-dioxopiperidin-3-yl)-1-oxoisoindolin-5-yl)-6-methoxy-2-naphthamide]
IC50 [2, 34]: 5 nM | IC50 ([2]; read-out: IC50 (viability)): 5.7 nM | cellular growth inhibition [2]: inhibited cellular growth | IC50 values (growth) [4]: single digit nM to low μM | IC50 [5]: 9.2 nM | IC50 [6]: 100 nM | IC50 [7]: 5.2 nM | IC50 [8]: 15.7 nM | DCmax CK1α [9]: 84% | DCmax IKZF2 [10]: 92% | DCmax IKZF1-GFP [11]: 12% | DCmax GSPT1-GFP [12]: 24% | Kd [13]: 473 nM | ternary complex between CRBN and CK1α [14]: significantly stronger ternary complex | IKZF2 degradation (Western blot) [3]: efficiently degraded IKZF2 | CK1α degradation (Western blot) [1]: efficiently degraded CK1α | concentrations depleting CK1α (as low as) ([1]; MOLM-13, 24 h, Western blot): 1 to 10 nM | activity against IKZF1 (Western blot) [15]: limited activity | activity against IKZF3 (Western blot) [16]: limited activity | activity against IKZF4 (Western blot) [17]: limited activity | endogenous GSPT1 degradation (Western blot) [18]: limited degradation at nanomolar concentrations | CK1α rank in global proteomics [19]: most significantly downregulated protein | apoptosis induction and myeloid differentiation [20]: significant dose-dependent apoptosis induction and myeloid differentiation | apoptosis and myeloid differentiation [21]: resulted in apoptosis and myeloid differentiation at nanomolar concentrations | reduction of colonies [22]: half | LSK derived colonies [23]: not affected | colony formation [24]: reduced colony formation | sensitivity to DEG-35 on co-treatment with cytarabine [25]: more sensitive | sensitivity to DEG-35 on co-treatment with midostaurin [25]: more sensitive | half-life ([26]; male, CD1, mouse): 2.5 h | degradation of CK1α and IKZF2 in leukemic cells from bone marrow and spleen ([27]; single dose 50 mg/kg, 24 h and 72 h): efficient degradation of CK1α and IKZF2 | body weight ([28]; 50 mg/kg): without overt weight loss | leukemia progression ([28]; 50 mg/kg, vs DMSO): delayed leukemia progression | body weight ([29]; 50 mg/kg): without overt weight loss | disease burden (spleen and liver weights) ([29]; 50 mg/kg): decreased spleen and liver weights | survival ([29]; 50 mg/kg): significantly prolonged survival | survival ([30]; AML PDX#2, DEG-35 vs DMSO): significant prolonged survival

Structure (SMILES): COc1cccc2c1OCC(C(=O)Nc1ccc3c(c1)CN(C1CCC(=O)NC1=O)C3=O)=C2 (stereo not shown) [DEG-77, N-(2-(2,6-dioxopiperidin-3-yl)-1-oxoisoindolin-5-yl)-8-methoxy-2H-chromene-3-carboxamide]
IC50 [2, 34]: 4 nM | IKZF2 degradation (Western blot) [3]: maintained comparable activity | CK1α degradation (Western blot) [1]: maintained comparable activity | half-life ([26]; female, Crbn^I391V, mouse, 223 mg/kg): 16.9 h | increase in solubility in DMSO compared to DEG-35 [31]: 10 fold | degradation of IKZF2, CK1α, GSPT1 in bone marrow and splenic leukemic cells ([27]; one injection 223 mg/kg, 24, 48 and 72 h): degradation of IKZF2 and CK1α but not GSPT1 | body weight ([28]; 223 mg/kg weekly): without loss of total body weight | survival ([28]; 223 mg/kg weekly, vehicle 35 days): 66 days | leukemia progression in secondary transplant ([28]; cells from mice treated in the primary transplant): pronounced delay in leukemia progression | survival ([29]; 223 mg/kg weekly): increased survival | survival ([30]; 223 mg/kg weekly from 4 weeks post-transplant): significant extension of survival | engraftment of PDX cells in the bone marrow ([30]; after a single injection, >85% prior to treatment): around 40% | WBC counts [32]: modest reduction of WBC counts | platelets and RBC counts [32]: remained unchanged | stem cell compartment frequency [32]: reduced HSC and MPP1 frequency | survival [33]: significant increase in survival

IKZF2 degradation (Western blot) [3]: rescued IKZF2 and CK1α degradation | CK1α degradation (Western blot) [1]: rescued IKZF2 and CK1α degradation
Structure (SMILES): COc1ccc2cc(C(=O)Nc3ccc4c(c3)CN(C3CCC(=O)N(C)C3=O)C4=O)ccc2c1 (stereo not shown) [Me-DEG-35, 6-methoxy-N-(2-(1-methyl-2,6-dioxopiperidin-3-yl)-1-oxoisoindolin-5-yl)-2-naphthamide]
